Measured values reported in paper PMC6161044 (ACS Central Science, 2018).
“And” between values parts separate entries of the source, which are not always exact repeats. Equal values may be shown once. Ends that are not written are not given here. Peptide text beside a SMILES is read from it. * marks the point of attachment. αGalNAc = CC(=O)N[C@@H]1[C@@H](O)[C@@H](O)[C@@H](CO)O[C@@H]1*

How the values were obtained:
[1] = target: GalNAc-T4 Catalytic/LFL Mutant (T283S-Q285A-D464A) (Homo sapiens, UniProt Q8N4A0, D464A/Q285A/T283S); test: Transferase assay and kinetics, catalytic/LFL mutant; assay type: biochemical
Method in brief: (§1)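 Enzyme construct residues 36–578, wild-type or site-directed mutants. Reaction: 75 mM Na cacodylate pH 6.5, 1 mM 2-mercaptoethanol, 10 mM MnCl2, 0.25 mM UDP-[3H]GalNAc, 0.004–1.4 mM (glyco)peptide and 0.02–0.2 μM enzyme, at 37 °C for 10–180 min (≤30% donor used). EDTA quench, Dowex, then Sephadex G10 to separate transfer from hydrolysis. Rates hydrolysis-corrected, 2–5 repeats; Km, Vmax and Ki from Michaelis–Menten ± substrate-inhibition fits.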

[2] = target: GalNAc-T4 Lectin Flexible Loop (LFL) deletion/mutant (P463DNNP467 to GGG) (Homo sapiens, UniProt Q8N4A0, DEL463-464/N465G/N466G/P467G); test: Transferase assay and kinetics, LFL mutant; assay type: biochemical; settings: for UDP-GalNAc Hydrolysis %: LFL deletion/mutant, Sephadex G10 chromatography (Figure S8)
Method in brief: as §1

[3] = target: GalNAc-T4 Catalytic Mutant (T283S-Q285A) (Homo sapiens, UniProt Q8N4A0, Q285A/T283S); test: Transferase assay and kinetics, catalytic mutant; assay type: biochemical
[4] = target: GalNAc-T4 Lectin Mutant (D459H) (Homo sapiens, UniProt Q8N4A0, D459H); test: Transferase assay and kinetics, lectin mutant; assay type: biochemical; settings: for UDP-GalNAc Hydrolysis %: Sephadex G10 chromatography (Figure S8)
Method in brief: as §1

[5] = target: T1, GalNAc-T4 wild-type (Homo sapiens, UniProt Q8N4A0); settings: cited from earlier work
[6] = target: T2, GalNAc-T4 (Homo sapiens, UniProt Q8N4A0); settings: in presence of GalNAc-T4, UDP, MnCl2; cited from earlier work
[7] = target: T2, GalNAc-T4; test: Surface plasmon resonance binding to GalNAc-T4; settings: wild-type
Method in brief: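 SPR binding of glycopeptide substrate to wild-type enzyme, run with excess UDP and MnCl2 present; Kd obtained by fitting the binding data.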

[8] = target: T1, GalNAc-T4 wild-type; test: Transferase assay and kinetics, wild-type GalNAc-T4; assay type: biochemical; settings: for Activity relative to glycopeptides 4 and 5 (fold higher): from Figure 1a
Method in brief: as §1

[9] = target: catalytic domain mutant of GalNAc-T4 (T283S-Q285A) (Homo sapiens, UniProt Q8N4A0, Q285A/T283S); test: Surface plasmon resonance binding to GalNAc-T4 catalytic mutant; settings: T283S/Q285A catalytic mutant (Figure S11)
[10] = target: T2, GalNAc-T4; test: STD-NMR epitope mapping with GalNAc-T4; assay type: binding; settings: ~877 μM glycopeptide, 13.5 μM GalNAc-T4, 75 μM UDP, 75 μM MnCl2, 298 K
[11] = target: T2, GalNAc-T4; settings: wild-type GalNAc-T4, excess UDP and MnCl2; saturation not achieved; cited from earlier work
[12] = target: GalNAc-T4 catalytic mutant (T283S, Q285A), residues 36-578 (human, UniProt Q8N4A0 36-578, T283S | Q285A); test: SPR
[13] = target: GalNAc-T4 (polypeptide GalNAc-transferase 4), wild type, residues 36-578 (human, UniProt Q8N4A0 36-578); test: SPR

## GAGAGAGT*TPGPG [compound 4]
[1]
  Apparent activity and Vmax as fraction of the values for the catalytic and LFL mutants: 1/4
[2]
  UDP-GalNAc Hydrolysis %: ~50%
[2]; LFL mutant
  Reduction in catalytic efficiency compared to wt GalNAc-T4: ~50%
[3]
  Catalytic activity (Vmax) as fraction of wt GalNAc-T4 activity: 1/3
  Km relative to wt (fold higher): ~2 fold
[4]
  Catalytic efficiency relative to wt transferase (fold higher): ~2 fold
  Vmax relative to wt transferase (fold higher): ~2 fold

## AGAGTTPGPGAGAT*GA [compound 2]
[5]
  Glycosylation by GalNAc-T4 (in words): imperceptibly glycosylated
[2]
  UDP-GalNAc Hydrolysis %: ~90%

## GAGAGAGTTPGPG [compound 1]
[5]
  Glycosylation by GalNAc-T4 (in words): imperceptibly glycosylated
[2]
  UDP-GalNAc Hydrolysis %: ~90%
[6]
  STD-NMR enhancements (in words): No significant STD enhancements

## CC(=O)N[C@H]1[C@@H](O[C@H](C)[C@H](NC(=O)CNC(=O)[C@H](C)NC(=O)CNC(=O)[C@H](C)NC(=O)CNC(=O)[C@H](C)NC(=O)CNC(=O)[C@@H](NC(=O)[C@H](C)NC(=O)CN)[C@@H](C)O[C@H]2O[C@H](CO)[C@H](O)[C@H](O)[C@H]2NC(C)=O)C(=O)N[C@H](C(=O)N2CCC[C@H]2C(=O)NCC(=O)N2CCC[C@H]2C(=O)NCC(N)=O)[C@@H](C)O)O[C@H](CO)[C@H](O)[C@@H]1O [compound 6] (H-GAT(αGalNAc)GAGAGAGT(αGalNAc)TPGPG-NH2; N-terminus and C-terminus assumed)
[1]
  Km relative to catalytic mutant (fold lower): ~4 fold
[2]; LFL mutant
  Apparent Vmax relative to wt GalNAc-T4 (fold higher): ~2 fold
[7]
  Kd (SPR) relative to Km (fold higher): ~2 fold
[3]
  Catalytic efficiency Vmax/Km as fraction of wt: about 1/2
  Initial Vmax relative to wt transferase (fold higher): ~2 fold
  Km relative to wt (fold higher): ~4 fold and ~3 fold
[4]
  Km increase relative to wt GalNAc-T4: ~20 fold
  Vmax decrease relative to wt GalNAc-T4: ~5 fold
  UDP-GalNAc Hydrolysis %: ~20%
[8]
  Catalytic efficiency (Vmax/Km) relative to peptide 3 (fold higher): ~1.5 fold
  Catalytic efficiency (Vmax/Km) relative to peptide 4 (fold higher): ~150 fold
  Km relative to peptide 3 (fold lower): ~1.3 fold
  Activity relative to glycopeptides 4 and 5 (fold higher): ~10 fold
[9]
  Kd by SPR relative to wt transferase (fold higher): ~6 fold
[10]; catalytic domain bound neighboring GalNAc
  STD-NMR response, H2 proton of the GalNAc at Thr11: 50%
[10]; remote lectin bound GalNAc
  STD-NMR response, H2 proton of the GalNAc at Thr3: 90%

## AGAGT*TPGPGAGAT*GA [compound 5]
[1]
  Apparent activity and Vmax as fraction of the values for the catalytic and LFL mutants: 1/4
[2]
  UDP-GalNAc Hydrolysis %: ~50%
[2]; LFL mutant
  Reduction in catalytic efficiency compared to wt GalNAc-T4: ~50%
[3]
  Catalytic activity (Vmax) as fraction of wt GalNAc-T4 activity: 1/3
  Km relative to wt (fold higher): ~2 fold

## GAT*GAGAGAGTTPGPG [compound 3]
[1]
  Km relative to wt (fold higher): ~2 fold
[11]
  Kd by SPR (in words): in the mM range
[3]
  Km relative to wt (fold higher): ~2 fold
[4]
  Km increase relative to wt GalNAc-T4: ~20 fold
  UDP-GalNAc Hydrolysis %: ~70%
[8]
  Catalytic efficiency (Vmax/Km) relative to peptide 4 (fold higher): ~100 fold
  Km relative to peptide 4 (fold lower): ~12 fold
  Vmax relative to peptide 4 (fold higher): ~8 fold
  Activity relative to glycopeptides 4 and 5 (fold higher): ~10 fold

## GATGAGAGAGTTPGPG (not fully specified (residues 3, 11); printed as GAT*GAGAGAGT*TPGPG) [diglycopeptide 6, GAT*GAGAGAGT*TPGPG]
[12]
  fold change of Kd against the wt transferase: ~6 fold
[13]
  Kd: 70 ± 15 µM
